Here are results for six molecules from ChEMBL document CHEMBL1138488, “Synthesis and biological evaluation of 3,3-difluoropyridine-2,4(1H,3H)-dione and 3-deaza-3-fluorouracil base and nucleoside derivatives” (J Med Chem, 2009).

Data set [1] deals with Human alphaherpesvirus 1. Kind of data set: Antiviral activity against HSV1 KOS infected in HEL cells assessed as virus-induced cytopathic effect at <=100 uM. In kind it is functional, organism-based. Background: Protection from cytopathic effect is a common read-out in antiviral testing.
Data set [2] concerns Human immunodeficiency virus 2. The experiment in a line: Antiviral activity against HIV2 ROD replication in human CEM cells assessed as virus-induced giant cell formation at <=100 uM after 4 days. In kind it is functional, organism-based. The conditions noted are these: CCRF-CEM. The method, boiled down:
(§1)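 CEM cells (~3 × 10⁵ cells/cm³) were infected with 100 CCID₅₀/mL of HIV-1(III_B) or HIV-2(ROD) and seeded into wells containing compound dilutions. After 4 days at 37 °C, virus-induced giant cell formation was examined microscopically.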

Data set [3] concerns Mammalian orthoreovirus 3. Kind of data set: Antiviral activity against Reovirus 3 infected in african green monkey Vero cells assessed as inhibition of virus-induced cytopathic effect at <=100 uM. In kind it is functional, organism-based.
Data set [4] deals with Human betaherpesvirus 5. The experiment in a line: Antiviral activity against HCMV AD169 infected in HEL cells assessed as inhibition of virus-induced cytopathic effect at <=100 uM. Format: functional, organism-based. The method, boiled down:
(§2)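 Confluent cell monolayers were inoculated with 100 CCID₅₀ of virus, and virus was adsorbed for 1 h. Residual virus was then removed and cells were incubated with serial compound concentrations ([…], ... µM). Cytopathicity was scored once it reached completion in untreated virus-infected control cultures.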

Data set [5] relates to Coxsackievirus B4. The experiment in a line: Antiviral activity against Coxsackievirus B4 infected in human HeLa cells assessed as inhibition of virus-induced cytopathic effect at <=100 uM. In kind it is functional, organism-based. The method, boiled down:
as §2

In data set [6] the test system is CCRF-CEM. The experiment in a line: Cytostatic activity against human CEM cells at <=500 uM after 3 days by Coulter counting analysis. In kind it is cell-based. The note with it: 72 h. The method, boiled down: (§3)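 Molt4/C8 or CEM lymphocytes were seeded at 75000 cells per well with varying compound concentrations. Viable cells were counted by Coulter counter after 3 days. CC₅₀ is the concentration inhibiting cell proliferation by 50%.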

Data set [7] has as its system L1210. Kind of data set: Cytostatic activity against mouse L1210 cells at <=500 uM after 2 days by Coulter counting analysis. Format: ADME, cell-based. The conditions noted are these: l1210, 48 h. In a few lines:
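Murine leukemia L1210 cells were seeded at 50000 cells per well with varying compound concentrations. Viable cell number was counted by Coulter counter after 2 days.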

Data set [8] has as its system Sindbis virus. The experiment in a line: Antiviral activity against Sindbis virus infected in african green monkey Vero cells assessed as inhibition of virus-induced cytopathic effect at <=100 uM. In kind it is functional, organism-based. The method, boiled down:
as §2

Data set [9] concerns Human alphaherpesvirus 3. Kind of data set: Antiviral activity against thymidine kinase deficient Varicella zoster virus 07/1 infected in human HEL cells assessed as inhibition of virus-induced cytopathic effect at <=100 uM. Format: functional, organism-based. The method, boiled down:
as §2

Data set [10] concerns Punta Toro virus. Kind of data set: Antiviral activity against Punta Toro virus infected in african green monkey Vero cells assessed as inhibition of virus-induced cytopathic effect at <=100 uM. Format: functional, organism-based. In a few lines:
as §2

The test system of data set [11] is Vaccinia virus. The experiment in a line: Antiviral activity against Vaccinia virus infected in HEL cells assessed as inhibition of virus-induced cytopathic effect at <=100 uM. Format: functional, organism-based. The conditions noted are these: Orthopoxvirus vaccinia.
In data set [12] the test system is Vesicular stomatitis virus. The experiment in a line: Antiviral activity against Vesicular stomatitis virus infected in HEL cells assessed as inhibition of virus-induced cytopathic effect at <=100 uM. In kind it is functional, organism-based.
Data set [13] has as its system Human alphaherpesvirus 3. The experiment in a line: Antiviral activity against thymidine kinase expressing Varicella zoster virus Oka infected in human HEL cells assessed as inhibition of virus-induced cytopathic effect at <=100 uM. In kind it is functional, organism-based. The method, boiled down: as §2
Data set [14] relates to Moloney murine sarcoma virus. The experiment in a line: Antiviral activity against Moloney sarcoma virus replication infected in mouse […] cells assessed as virus-induced transformation of cells at <=100 uM measured on day 6 postinfection. Format: functional, organism-based. In a few lines:
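Murine C3H/3T3 embryo fibroblasts were grown to confluency and infected with Moloney murine sarcoma virus at 75 focus-forming units. Compound concentrations were then added, and virus-induced transformation was examined microscopically at day 6 postinfection.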

Data set [15] has as its system Vesicular stomatitis virus. Kind of data set: Antiviral activity against Vesicular stomatitis virus infected in human HeLa cells assessed as inhibition of virus-induced cytopathic effect at <=100 uM. In kind it is functional, organism-based.
Data set [16] deals with Human respirovirus 3. Kind of data set: Antiviral activity against Parainfluenza virus type 3 infected in african green monkey Vero cells assessed as inhibition of virus-induced cytopathic effect at <=100 uM. Format: functional, organism-based. The method, boiled down: as §2
For data set [17], the system named is Human betaherpesvirus 5. Kind of data set: Antiviral activity against HCMV Davis infected in HEL cells assessed as inhibition of virus-induced cytopathic effect at <=100 uM. In kind it is functional, organism-based. The method, boiled down:
as §2

A short description of data set [18]: Cytostatic activity against human Molt4/C8 cells at <=500 uM after 3 days by Coulter counting analysis. The note with it: molt-4, 72 h. Format: ADME, cell-based. The method, boiled down: as §3
For data set [19], the system named is Human alphaherpesvirus 2. Kind of data set: Antiviral activity against HSV2 strain G infected in HEL cells assessed as virus-induced cytopathic effect at <=100 uM. In kind it is functional, organism-based.
Data set [20] concerns Human immunodeficiency virus 1. Kind of data set: Antiviral activity against HIV1 3B replication in human CEM cells assessed as virus-induced giant cell formation at <=100 uM after 4 days. In kind it is functional, organism-based. The conditions noted are these: CCRF-CEM. In a few lines: as §1
Data set [21] deals with Human alphaherpesvirus 1. The experiment in a line: Antiviral activity against acyclovir-resistant […] kinase-deficient HSV1 KOS infected in HEL cells assessed as virus-induced cytopathic effect at <=100 uM. In kind it is functional, organism-based.
For data set [22], the system named is Respiratory syncytial virus. The experiment in a line: Antiviral activity against Respiratory syncytial virus infected in human HeLa cells assessed as inhibition of virus-induced cytopathic effect at <=100 uM. Format: functional, organism-based. The method, boiled down:
as §2

Activity calls are given as the source filed them. The rule behind the calls is not given here.

Regarding `O=c1c(F)c(O)ccn1[C@@H]1O[C@H](CO)[C@@H](O)[C@@H]1O`, the outcome in data set [1], in [2], in data set [3], in [4], in [5] and in [8] was inactive. In addition, the outcome in [9], in [10], in [11], in data set [12], in data set [13] and in [14] was inactive. Further, the result in data set [15], in [16], in [17], in data set [19], in data set [20] and in [21] was inactive. The outcome in data set [22] was inactive. In addition, the Activity result in data set [6], in [7] and in data set [18] was “Not Active” each time.

As to `O=c1c(F)c(O)ccn1[C@H]1C[C@H](O)[C@@H](CO)O1`, the outcome in data set [1], in data set [2], in data set [3], in data set [4], in [5] and in data set [8] was inactive. The result in [9], in [10], in [11], in data set [12], in data set [13] and in data set [14] was inactive. The result in data set [15], in data set [16], in [17], in [19], in data set [20] and in data set [21] was inactive. The result in data set [22] was inactive. Also, the Activity entry in [6], in [7] and in data set [18] was “Not Active” throughout.

Turning to `CC1(O)C=CN([C@H]2C[C@H](O)[C@@H](CO)O2)C(=O)C1(F)F` (some centres not stated), the outcome in data set [1], in data set [2], in [3], in data set [4], in [5] and in [8] was inactive. The outcome in [9], in data set [10], in [11], in data set [12], in data set [13] and in data set [14] was inactive. Besides, the outcome in data set [15], in data set [16], in [17], in data set [19], in data set [20] and in data set [21] was inactive. In addition, the outcome in data set [22] was inactive. For the same molecule, the Activity entry in data set [6], in [7] and in data set [18] was “Not Active” each time.

For `NC(=O)Cc1ccn([C@H]2C[C@H](O)[C@@H](CO)O2)c(=O)c1F`, the result in data set [1], in [2], in data set [3], in data set [4], in [5] and in data set [8] was inactive. The result in data set [9], in data set [10], in [11], in [12], in [13] and in data set [14] was inactive. Further, the outcome in data set [15], in data set [16], in data set [17], in data set [19], in data set [20] and in data set [21] was inactive. Also, the result in data set [22] was inactive. Further, the Activity entry in [6], in [7] and in data set [18] was “Not Active” in each case.

For the molecule `CC1(O)C=CN([C@@H]2O[C@H](CO)[C@@H](O)[C@H]2O)C(=O)C1(F)F` (some centres not stated), the result in data set [1], in [2], in [3], in [4], in data set [5] and in data set [8] was inactive. The result in [9], in data set [10], in [11], in data set [12], in [13] and in [14] was inactive. Moreover, the outcome in data set [15], in [16], in data set [17], in [19], in data set [20] and in data set [21] was inactive. Also, the result in data set [22] was inactive. The Activity entry in data set [6], in data set [7] and in data set [18] was “Not Active” each time.

In the case of `C#CC1(O)C=CN([C@H]2C[C@H](O)[C@@H](CO)O2)C(=O)C1(F)F` (some centres not stated), the outcome in [1], in [2], in [3], in data set [4], in [5] and in data set [8] was inactive. Further, the result in data set [9], in data set [10], in data set [11], in data set [12], in [13] and in data set [14] was inactive. Also, the result in data set [15], in [16], in data set [17], in [19], in data set [20] and in [21] was inactive. Besides, the result in data set [22] was inactive. Further, the Activity entry in data set [6], in data set [7] and in [18] was “Not Active” each time.
